In brackets after ≈: the same amount, converted by molar mass. *1 amine or outer side, *2 acyl side, *3 side chain or, on linkers, in order; H or OH if unused. Where a SMILES comes first, the peptide text is derived from it. Bridges are numbered along the chain shown (N, C = ends). Roman numbers before positions name the chains, in order. [ ]: non-standard residue; d: D form. Actinocin(9to1) = Cc1c2oc3c(C)ccc(C(=O)[*:1])c3nc-2c(C(=O)[*:2])c(N)c1=O; NMeV = CN[C@H](C(=O)O)C(C)C; Sar = CNCC(=O)O
What was measured:
Calf thymus DNA [1] = assay: Apparent number of binding sites per base pairs in DNA; type: nucleic-acid assay; settings: Bos taurus
Summary of the method: (§1)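 Calf thymus DNA; spectral titration; binding isotherms in 0.01 M phosphate buffer, pH 7.0, 20 °C; Kapp (per base pair) and Bapp (drug binding sites per base pair) taken from Scatchard plot.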

Calf thymus DNA [2] = assay: Apparent binding constant calf thymus DNA-drug complex; type: nucleic-acid assay; settings: Bos taurus; summary of the method: as §1
Bos taurus = species: Bos taurus; assay: Thermal denaturation (deltaTm) of compound against calf thymus DNA was measured; type: ADME; settings: cattle, in vitro
Summary of the method: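 Calf thymus DNA (MW 100 000–500 000) in 0.01 M phosphate, 5 × 10^-3 M EDTA, pH 7.0; drug 7 × 10^-4 M, DNA nucleotide 7 × 10^-3 M; 259 nm absorbance read at 0.25–1.0 °C steps; Tm taken at 50% hyperchromicity; ΔTm = complex Tm minus DNA Tm.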

CCRF-CEM = assay: In vitro antitumor activity against human lymphoblastic leukemia cells.; type: functional; settings: read-out: ID50 (the source's name)
Summary of the method: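 Human lymphoblastic leukemia CCRF-CEM cells grown in suspension culture; growth inhibition in vitro; ID50 (ng/mL) reported as the 50% inhibitory dose.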

P388 [3] = assay: Concentration required for 50% inhibition of incorporation of labeled uridine by P388 cells for the synthesis of RNA (in vitro); type: functional; settings: Mus musculus, read-out: ED50 (the source's name)
P388 [4] = assay: Concentration required for 50% inhibition of incorporation of labeled thymidine by p388 cells for synthesis of DNA (in vitro); type: functional; settings: Mus musculus, read-out: ED50 (the source's name)
P388 [5] = assay: Percent of increased life span of P388 cells implanted CDF1 male mice; type: functional, Mus musculus
Summary of the method: (§2)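 CDF1 male mice, groups of seven, given 10^6 P388 cells ip on day 0; drug ip in 5% DMSO–saline on days 1, 5 and 9; controls received vehicle; range of doses tested, optimal nontoxic dose listed; median survival time; %ILS = (treated − control)/control × 100; average of two or more experiments.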

P388 [6] = assay: Median survival time of the P388 cells implanted CDF1 male mice in vivo; type: functional, Mus musculus; summary of the method: as §2
P388 [7] = assay: Optimal dose for antitumor activity was measured in P388 cells of CDF1 male mice in vivo; type: functional, Mus musculus; summary of the method: as §2
Calf thymus DNA [8] = assay: Apparent number of binding sites per base pairs in DNA; Not measurable; type: nucleic-acid assay; settings: Bos taurus; summary of the method: as §1
P388 [9] = assay: Concentration required for 50% inhibition of incorporation of labeled uridine by P388 cells for the synthesis of RNA (in vitro); e indicates values are high and variable; type: functional, cell-based; settings: Mus musculus
P388 [10] = assay: Concentration required for 50% inhibition of incorporation of labeled thymidine by p388 cells for synthesis of DNA (in vitro); e indicates values are high and variable; type: functional, cell-based; settings: Mus musculus

Cc1c2oc3c(C)c(O)c(N)c(C(=O)N[C@H]4C(=O)N[C@@H](C(C)C)C(=O)N5CCC[C@H]5C(=O)N(C)CC(=O)N(C)[C@H](C(C)C)C(=O)O[C@H]4C)c3nc-2c(C(=O)N[C@@H]2C(=O)N[C@H](C(C)C)C(=O)N3CCC[C@@H]3C(=O)N(C)CC(=O)N(C)[C@@H](C(C)C)C(=O)O[C@@H]2C)c/c1=N/Cc1ccc(Cl)c(Cl)c1
Bapp (Calf thymus DNA [1]): 0.058
K app (Calf thymus DNA [2]): 2.6e+07 M⁻¹

Cc1c2oc3c(C)c(O)c(N)c(C(=O)N[C@H]4C(=O)N[C@@H](C(C)C)C(=O)N5CCC[C@H]5C(=O)N(C)CC(=O)N(C)[C@H](C(C)C)C(=O)O[C@H]4C)c3nc-2c(C(=O)N[C@@H]2C(=O)N[C@H](C(C)C)C(=O)N3CCC[C@@H]3C(=O)N(C)CC(=O)N(C)[C@@H](C(C)C)C(=O)O[C@@H]2C)c/c1=N/Cc1ccco1
Bapp (Calf thymus DNA [1]): 0.055
K app (Calf thymus DNA [2]): 3.8e+06 M⁻¹

Cc1c2oc3c(C)c(O)c(N)c(C(=O)N[C@@H]4C(=O)N[C@H](C(C)C)C(=O)N5CCC[C@H]5C(=O)N(C)CC(=O)N(C)[C@@H](C(C)C)C(=O)O[C@H]4C)c3nc-2c(C(=O)N[C@@H]2C(=O)N[C@H](C(C)C)C(=O)N3CCC[C@H]3C(=O)N(C)CC(=O)N(C)[C@@H](C(C)C)C(=O)O[C@H]2C)cc1=N
Bapp (Calf thymus DNA [1]): 0.121
K app (Calf thymus DNA [2]): 2.3e+07 M⁻¹

Cc1c2oc3c(C)ccc(C(=O)N[C@@H]4C(=O)N[C@H](C(C)C)C(=O)N5CCC[C@H]5C(=O)N(C)CC(=O)N(C)[C@@H](C(C)C)C(=O)O[C@@H]4C)c3nc-2c(C(=O)N[C@@H]2C(=O)N[C@H](C(C)C)C(=O)N3CCC[C@H]3C(=O)N(C)CC(=O)N(C)[C@@H](C(C)C)C(=O)O[C@@H]2C)c(N)c1=O [DACTINOMYCIN] (I: T[dV]P[Sar][NMeV] / II: T[dV]P[Sar][NMeV]; ester I:1-I:C, II:1-II:C; linker I:N-II:N via Actinocin(9to1))
Delta Tm (Bos taurus): 7.1
IC50 (CCRF-CEM): 0.06 µg/mL (≈ 0.0478 µM)
Bapp (Calf thymus DNA [1]): 0.108
K app (Calf thymus DNA [2]): 2.3e+07 M⁻¹
EC50 (P388 [3]): 46 nM
EC50 (P388 [4]): 996 nM
ILS (P388 [5]): 129%
MST (P388 [6]): 24 days
Optimal dose (P388 [7]): 0.125 mg/kg

CCCOc1cc(C(=O)N[C@@H]2C(=O)N[C@H](C(C)C)C(=O)N3CCC[C@@H]3C(=O)N(C)CC(=O)N(C)[C@@H](C(C)C)C(=O)O[C@@H]2C)c2nc3c(C(=O)N[C@H]4C(=O)N[C@@H](C(C)C)C(=O)N5CCC[C@H]5C(=O)N(C)CC(=O)N(C)[C@H](C(C)C)C(=O)O[C@H]4C)c(N)c(=O)c(C)c-3oc2c1C
Bapp (Calf thymus DNA [1]): 0.078
K app (Calf thymus DNA [2]): 2.1e+06 M⁻¹

Cc1c2oc3c(C)c(OCc4ccc(Cl)c(Cl)c4)cc(C(=O)N[C@@H]4C(=O)N[C@H](C(C)C)C(=O)N5CCC[C@@H]5C(=O)N(C)CC(=O)N(C)[C@@H](C(C)C)C(=O)O[C@@H]4C)c3nc-2c(C(=O)N[C@H]2C(=O)N[C@@H](C(C)C)C(=O)N3CCC[C@H]3C(=O)N(C)CC(=O)N(C)[C@H](C(C)C)C(=O)O[C@H]2C)c(N)c1=O
Bapp (Calf thymus DNA [8]): Not measurable
K app (Calf thymus DNA [2]): 10000 M⁻¹
ED50 (P388 [9]): High and variable values
ED50 (P388 [10]): High and variable values

Cc1c2oc3c(C)c(O)c(N)c(C(=O)N[C@H]4C(=O)N[C@@H](C(C)C)C(=O)N5CCC[C@H]5C(=O)N(C)CC(=O)N(C)[C@H](C(C)C)C(=O)O[C@H]4C)c3nc-2c(C(=O)N[C@@H]2C(=O)N[C@H](C(C)C)C(=O)N3CCC[C@@H]3C(=O)N(C)CC(=O)N(C)[C@@H](C(C)C)C(=O)O[C@@H]2C)c/c1=N/Cc1ccccc1
Bapp (Calf thymus DNA [1]): 0.049
K app (Calf thymus DNA [2]): 5.8e+06 M⁻¹

Cc1c2oc3c(C)c(O)c(N)c(C(=O)N[C@H]4C(=O)N[C@@H](C(C)C)C(=O)N5CCC[C@H]5C(=O)N(C)CC(=O)N(C)[C@H](C(C)C)C(=O)O[C@H]4C)c3nc-2c(C(=O)N[C@@H]2C(=O)N[C@H](C(C)C)C(=O)N3CCC[C@@H]3C(=O)N(C)CC(=O)N(C)[C@@H](C(C)C)C(=O)O[C@@H]2C)cc1=O
Bapp (Calf thymus DNA [1]): 0.1
K app (Calf thymus DNA [2]): 3.2e+07 M⁻¹

Cc1c2oc3c(C)c(O)c(N)c(C(=O)N[C@H]4C(=O)N[C@@H](C(C)C)C(=O)N5CCC[C@H]5C(=O)N(C)CC(=O)N(C)[C@H](C(C)C)C(=O)O[C@H]4C)c3nc-2c(C(=O)N[C@@H]2C(=O)N[C@H](C(C)C)C(=O)N3CCC[C@@H]3C(=O)N(C)CC(=O)N(C)[C@@H](C(C)C)C(=O)O[C@@H]2C)c/c1=N/Cc1cccc(Oc2ccccc2)c1
Bapp (Calf thymus DNA [1]): 0.055
K app (Calf thymus DNA [2]): 8.8e+06 M⁻¹

CCOc1cc(C(=O)N[C@@H]2C(=O)N[C@H](C(C)C)C(=O)N3CCC[C@@H]3C(=O)N(C)CC(=O)N(C)[C@@H](C(C)C)C(=O)O[C@@H]2C)c2nc3c(C(=O)N[C@H]4C(=O)N[C@@H](C(C)C)C(=O)N5CCC[C@H]5C(=O)N(C)CC(=O)N(C)[C@H](C(C)C)C(=O)O[C@H]4C)c(N)c(=O)c(C)c-3oc2c1C
Bapp (Calf thymus DNA [1]): 0.097
K app (Calf thymus DNA [2]): 6.9e+06 M⁻¹

Cc1c2oc3c(C)c(O)c(N)c(C(=O)N[C@H]4C(=O)N[C@@H](C(C)C)C(=O)N5CCC[C@H]5C(=O)N(C)CC(=O)N(C)[C@H](C(C)C)C(=O)O[C@H]4C)c3nc-2c(C(=O)N[C@@H]2C(=O)N[C@H](C(C)C)C(=O)N3CCC[C@@H]3C(=O)N(C)CC(=O)N(C)[C@@H](C(C)C)C(=O)O[C@@H]2C)c/c1=N/Cc1ccc[nH]1
Bapp (Calf thymus DNA [1]): 0.055
K app (Calf thymus DNA [2]): 9.2e+07 M⁻¹

COc1cc(C(=O)N[C@@H]2C(=O)N[C@H](C(C)C)C(=O)N3CCC[C@@H]3C(=O)N(C)CC(=O)N(C)[C@@H](C(C)C)C(=O)O[C@@H]2C)c2nc3c(C(=O)N[C@H]4C(=O)N[C@@H](C(C)C)C(=O)N5CCC[C@H]5C(=O)N(C)CC(=O)N(C)[C@H](C(C)C)C(=O)O[C@H]4C)c(N)c(=O)c(C)c-3oc2c1C
Bapp (Calf thymus DNA [1]): 0.11
K app (Calf thymus DNA [2]): 7.7e+06 M⁻¹

Cc1c2oc3c(C)ccc(C(=O)N[C@@H]4C(=O)N[C@H](C(C)C)C(=O)N5CCC[C@H]5C(=O)N(C)CC(=O)N(C)[C@@H](C(C)C)C(=O)O[C@@H]4C)c3nc-2c(C(=O)N[C@@H]2C(=O)N[C@H](C(C)C)C(=O)N3CCC[C@H]3C(=O)N(C)CC(=O)N(C)[C@@H](C(C)C)C(=O)O[C@@H]2C)c(NCCCCCCCCCCN)c1=O
IC50 (CCRF-CEM): 0.28 µg/mL (≈ 0.198 µM)
EC50 (P388 [3]): 700 nM
EC50 (P388 [4]): 2700 nM
ILS (P388 [5]): 64%
MST (P388 [6]): 18 days
Optimal dose (P388 [7]): 1.8 mg/kg

CCCCOc1cc(C(=O)N[C@@H]2C(=O)N[C@H](C(C)C)C(=O)N3CCC[C@@H]3C(=O)N(C)CC(=O)N(C)[C@@H](C(C)C)C(=O)O[C@@H]2C)c2nc3c(C(=O)N[C@H]4C(=O)N[C@@H](C(C)C)C(=O)N5CCC[C@H]5C(=O)N(C)CC(=O)N(C)[C@H](C(C)C)C(=O)O[C@H]4C)c(N)c(=O)c(C)c-3oc2c1C
K app (Calf thymus DNA [2]): 1.1e+06 M⁻¹

CCOc1cc(C(=O)N[C@@H]2C(=O)N[C@H](C(C)C)C(=O)N3CCC[C@H]3C(=O)N(C)CC(=O)N(C)[C@@H](C(C)C)C(=O)O[C@@H]2C)c2nc3c(C(=O)N[C@@H]4C(=O)N[C@H](C(C)C)C(=O)N5CCC[C@H]5C(=O)N(C)CC(=O)N(C)[C@@H](C(C)C)C(=O)O[C@@H]4C)c(N)c(=O)c(C)c-3oc2c1C
IC50 (CCRF-CEM): 0.17 µg/mL (≈ 0.131 µM)
EC50 (P388 [3]): 151 nM
EC50 (P388 [4]): 1630 nM
ILS (P388 [5]): 91%
MST (P388 [6]): 20 days
Optimal dose (P388 [7]): 0.45 mg/kg

COc1cc(C(=O)N[C@@H]2C(=O)N[C@H](C(C)C)C(=O)N3CCC[C@H]3C(=O)N(C)CC(=O)N(C)[C@@H](C(C)C)C(=O)O[C@@H]2C)c2nc3c(C(=O)N[C@@H]4C(=O)N[C@H](C(C)C)C(=O)N5CCC[C@H]5C(=O)N(C)CC(=O)N(C)[C@@H](C(C)C)C(=O)O[C@@H]4C)c(N)c(=O)c(C)c-3oc2c1C
IC50 (CCRF-CEM): 0.16 µg/mL (≈ 0.124 µM)
EC50 (P388 [3]): 69 nM
EC50 (P388 [4]): 628 nM
ILS (P388 [5]): 81%
MST (P388 [6]): 19 days
Optimal dose (P388 [7]): 0.6 mg/kg

— ChEMBL document CHEMBL1121923, “N2- and C-7 substituted actinomycin D analogues: synthesis, DNA-binding affinity, and biochemical and biological properties. Structure-activity relationship” (J Med Chem, 1981)
